Screening data as filed in PubChem BioAssay.
KCNQ1 inh: human KCNQ1 channel inhibition. CHO-K1 KCNQ1, FluxOR thallium flux fluorescence; hits give high values. B-score at 10 µM. hit rate 1.3% among 310,000. AID 2642;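 active = compounds whose thallium flux B-score, printed positive for inhibition, exceeds three library SD while starting fluorescence stays within three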;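 note: channel opened by potassium depolarization with thallium stimulus after 20 min compound exposure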
KCNQ1 pot: human KCNQ1 channel potentiation or activation; AID 2648; CHO-K1 KCNQ1, thallium flux FluxOR fluorescence; hits give high values; P51787; hit rate 0.35% among 310,000; B-score at 10 µM;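 active = fluorescence ratio B-score, a plate-corrected score, at least three library SD, with initial intensity B-score within 5 SD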
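Doses: Single concentration per compound, DMSO matched to controls | Test system: KCNQ1-transfected CHO-K1 cells | Timing: 90 min dye loading and 20 min compound exposure, both at room temperature | Measured by: Kinetic FluxOR thallium fluorescence, 10-s 1-Hz baseline, 110-s post-stimulus read | Medium: Assay buffer with matched DMSO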
KCNK9 block: blocks the human KCNK9 two-pore domain potassium channel; Q9NPC2; HEK293 KCNK9, FluxOR thallium flux fluorescence; hits give low values; B-score at 10 µM; hit rate 1.2% among 310,000;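 active = ratio B-score over 3 SD below the library mean, with starting fluorescence within 5 SD of its mean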;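 note: negative B-score means less thallium flux so channel inhibition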
KCNK3 block: human KCNK3 channel inhibition, primary screen; B-score at 10 µM; CHO-KCNK3 thallium flux, FluxOR fluorescence; hits give low values; AID 602410; hit rate 0.84% among 340,000;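 active = B-score under library mean minus 4 SD, starting fluorescence ratio at most library mean plus 5 SD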;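 note: more negative B-score means stronger inhibition of thallium flux through KCNK3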
Target sequence (O14649 whole entry, looked up): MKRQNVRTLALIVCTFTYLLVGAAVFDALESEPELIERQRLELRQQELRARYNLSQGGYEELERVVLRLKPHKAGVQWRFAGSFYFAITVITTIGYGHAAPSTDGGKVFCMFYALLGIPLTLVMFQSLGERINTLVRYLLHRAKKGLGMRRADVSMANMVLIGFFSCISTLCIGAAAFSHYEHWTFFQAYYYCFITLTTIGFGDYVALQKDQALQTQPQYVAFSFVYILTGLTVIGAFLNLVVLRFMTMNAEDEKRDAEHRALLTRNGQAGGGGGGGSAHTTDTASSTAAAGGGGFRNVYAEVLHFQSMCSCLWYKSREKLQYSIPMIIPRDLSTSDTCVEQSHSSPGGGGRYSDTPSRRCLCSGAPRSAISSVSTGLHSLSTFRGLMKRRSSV
hERG rescue: hERG (human) protection from proarrhythmic block. CHO-hERG, FluxOR thallium flux, dofetilide IC70 present. activation (rescue from dofetilide block), less the hit threshold, % at 10 µM. hit rate 0.51% among 310,000. AID 1511;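 active = activation above the mean of controls blocked by dofetilide plus 5 SD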;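 note: thallium influx through hERG after potassium depolarization seen as dye fluorescence rise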
KCNQ1 inh valid: confirmation of human KCNQ1 potassium channel inhibitors | inhibition, % at 10 µM | KCNQ1 cell line, FluxOR thallium flux fluorescence | shares compounds with KCNQ1 inh | hit rate 93% among 1,600;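 active = primary screen active, with duplicate mean exceeding buffer control mean plus 3 SD of buffer wells, cut at about 28% in these data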;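 note: 0% = buffer control ratio and 100% = XE991 inhibitor control ratio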
CHO KCNQ1 ctr: KCNQ1 inhibitor counter-screen hit in parental CHO cells | fluorescence ratio (Tl flux) at 10 µM | shares compounds with KCNQ1 inh | parental CHO-K1, FluxOR thallium flux fluorescence ratio; hits give low values; zero means no signal rise above baseline | hit rate 21% among 1,600;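 active = mean of duplicate thallium-flux fluorescence ratios in parental host cells more than 5 SD below the buffer control mean, cut at about 0.38 in these data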;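 note: ratio is peak minus minimum fluorescence divided by baseline fluorescence; actives read low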
KCNQ1 APC inh: human KCNQ1 inhibition validated by electrophysiology; shares compounds with KCNQ1 inh; calls only at 10 µM; KCNQ1-CHO cells, automated patch clamp current; hit rate 20% among 490; AID 624120;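 active = KCNQ1 current drop exceeding 3 SD of negative control wells, seen in both duplicate runs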;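 note: steady state current during a 2 s step from -80 to +40 mV; negative values mean current inhibition and positive values mean potentiation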
KCNQ2 spec: selectivity of KCNQ1 inhibitors: inhibition of rat KCNQ2 channel | AID 651746 | hit rate 71% among 1,600 | KCNQ2 cells, FluxOR thallium flux fluorescence | shares compounds with KCNQ1 inh | inhibition, % at 10 µM;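 active = mean percent inhibition of the KCNQ2 thallium signal more than 5 SD above the buffer-only control wells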;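 note: KCNQ2 expressed in CHO cells; 0% = buffer control wells and 100% = XE-991 inhibitor control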
KCNQ1 KCNE1 spec: selectivity of KCNQ1 inhibitors: inhibition of human KCNQ1/KCNE1 channel. shares compounds with KCNQ1 inh. hit rate 77% among 1,600. KCNQ1/KCNE1 cells, FluxOR thallium flux fluorescence. inhibition, % at 10 µM;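 active = mean percent inhibition of duplicate wells above the buffer-only control mean plus 3 SD of those controls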;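 note: 0% = buffer only wells and 100% = XE-991 inhibitor control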
* = called active by the depositor; i = inactive; x = no result shown; + = active, no number. Rows were chosen to be rich in hits. Some 3.1% of all compounds tested hit in one or more screens of this group.

SMILES	KCNQ1 inh	KCNQ1 pot	KCNK9 block	KCNK3 block	hERG rescue	KCNQ1 inh valid	CHO KCNQ1 ctr	KCNQ2 spec	KCNQ1 KCNE1 spec	others
COc1cccc(C(=O)Nc2ccc(C(=O)O)cc2)c1	i	i	i	i	-13	x	x	x	x
CCc1ccc(CNC(=O)c2cc3c(C)nc4ccccc4c3o2)cc1	8*	i	i	i	-20	140*	0.25*	113%*	+
Cn1c(=O)c(=O)n(C)c2cc(S(=O)(=O)N3CCC(Cc4ccccc4)CC3)ccc21	i	i	i	i	-3	x	x	x	x
O=C(c1cccc(S(=O)(=O)N2CCCC2)c1)N1CCCC(C(F)(F)F)C1 (centres undefined)	i	i	i	i	-12	x	x	x	x
Cc1cccc(CN2CCN(C(=O)CN(C)C(C)C(=O)Nc3ccc(C(N)=O)cc3)CC2)c1 (centres undefined)	x	x	x	i	x	x	x	x	x
CN(C)Cc1cc2ccccc2c2c1COC2	i	i	i	i	-10	x	x	x	x
Cc1ccccc1NC(NC(=O)c1cccs1)C(Cl)(Cl)Cl (centres undefined)	13*	i	i	i	-10	120*	0.43	i	114%*	KCNQ1 APC inh=i
CCCCNC(=S)Nc1ccc(C(F)(F)F)cc1	8*	i	i	i	-8	32*	0.57	i	i
Cc1cccc(Cn2nc(C(C)(C)C)cc2C(=O)Nc2ccc(F)cc2)c1	12*	i	i	i	-18	175*	0.22*	144%*	+
CCOC(=O)c1cnn(-c2ccccc2)c1-c1ccncc1	i	i	i	i	-2	x	x	x	x
COc1ccc(N(CC(O)Cn2c3ccccc3c3ccccc32)S(=O)(=O)c2ccccc2)cc1 (centres undefined)	11*	i	-7.5*	i	-8	107*	0.47	i	148%*	KCNQ1 APC inh=i
CC(=O)Nc1ccc(CCCCc2ccc(NC(C)=O)cc2)cc1	x	x	x	i	x	x	x	x	x
COc1cc(NC(=O)c2ccnnc2)cc(C(=O)Nc2cccc(C(F)(F)F)c2)c1	9*	i	i	i	-16	92*	0.47	111%*	117%*
CCn1nccc1C(=O)Nc1cc(Cl)cc(Cl)c1	6*	i	-6.7*	i	-10	31*	0.55	i	i
O=C(NCCCc1ccccc1)c1cccc(NC(=O)C2CCCC2)c1	x	x	x	i	x	x	x	x	x
CN(C1CCCCC1)S(=O)(=O)c1ccc(NC(=O)c2ccc(Br)o2)cc1	7*	i	-8*	i	-9	132*	0.42	115%*	193%*	KCNQ1 APC inh=i
O=C(/C=C/c1cccc([N+](=O)[O-])c1)NCCSCc1c(Cl)cccc1Cl	i	i	i	i	-11	x	x	x	x
CCC(C)(C)c1ccc(OCC(=O)Nc2ccncc2)cc1	8*	i	i	i	-23	138*	0.44	92%*	72%*	KCNQ1 APC inh=i
Cc1c(C(=O)NC2CCN(Cc3ccccc3)C2)oc2c(Cl)cccc12 (centres undefined)	i	i	i	i	-14	x	x	x	x
CC(C)c1nc(SCC(=O)N2c3ccccc3CC2C)c2ccccc2n1 (centres undefined)	9*	i	i	i	-12	74*	0.38*	96%*	72%*
COc1cc(OC)c(-c2sc(Nc3ccccc3)n[n+]2-c2ccc(F)cc2)cc1OC	i	i	i	i	-2	x	x	x	x
O=C(NC1CC1)c1cc(=S)[nH]c2ccccc12	x	x	x	i	x	x	x	x	x
CC(C)Cn1c(N)c(C(=O)COC(=O)CCc2nc3ccccc3s2)c(=O)n(C)c1=O	8*	i	i	i	-20	132*	0.44	84%*	96%*	KCNQ1 APC inh=i
Oc1c(C=Nc2cccc3cccnc23)sc2ccccc12	10*	i	-8.1*	x	-18	88*	0.36*	i	134%*
CC(=O)Nc1cc2c(cc1Br)OCCO2	i	i	i	i	-4	x	x	x	x
SMILES	KCNQ1 inh	KCNQ1 pot	KCNK9 block	KCNK3 block	hERG rescue	KCNQ1 inh valid	CHO KCNQ1 ctr	KCNQ2 spec	KCNQ1 KCNE1 spec	others
Cc1cccc(NC(=O)Cn2ccn(-c3ccc4c(c3)OCCO4)c(=O)c2=O)c1	i	i	i	i	-1	x	x	x	x
COc1ccc(CCNc2ncnc3sc(C)cc23)cc1OC	11*	i	i	i	-19	133*	0.44	80%*	82%*	KCNQ1 APC inh=i
COc1ccc(NC(=O)c2cc(-c3cc(C)cc(C)c3O)n[nH]2)cc1Cl	8*	i	i	-9.2*	-8	168*	0.27*	114%*	+
Cc1cccc(NC(=O)COc2ccccc2C(=O)NC(C)c2ccccc2)c1 (centres undefined)	7*	i	i	i	-7	130*	0.4	i	190%*
CN(C)CCNC(=O)c1ccc(Sc2ccc(Br)cc2)c([N+](=O)[O-])c1	15*	i	i	i	-20	0	0.5	i	i
CCOC(=O)c1c(NC(=O)c2ccccc2C)sc2c1CC(C)(C)OC2	7*	i	i	i	-10	86*	0.44	92%*	150%*
CCOc1ccc(N=C2NC(=O)S/C2=C\c2ccc(N(C)C)cc2)cc1	10*	i	i	i	-15	181*	0.42	i	i
COc1ccc(C(=O)NCCc2cnc[nH]2)cc1OC	i	i	i	i	-5	x	x	x	x
O=C(O)CCNC(=O)c1ccc(Br)o1	i	i	i	i	4	x	x	x	x
Cc1cc(C)c(O)c(-c2cc(C(=O)Nc3ccc(S(=O)(=O)N4CCOCC4)cc3)[nH]n2)c1	6*	i	i	i	-13	133*	0.37*	94%*	+
COc1ccc(S(=O)(=O)N2c3ccccc3OCC2c2ccccc2)cc1 (centres undefined)	8*	i	i	i	-4	78*	0.38*	78%*	96%*
CCOC(=O)C(C)n1cnc2scc(-c3ccc(C)cc3)c2c1=O (centres undefined)	i	i	i	i	-11	x	x	x	x
